The results in this text go back to ChEMBL document CHEMBL1121504, “Aporphines. 31. Synthesis and antitumor activity of aporphine nitrogen mustards” (1980).

Assay [1] concerns B16. In words: Antitumor activity against B16 melanoma tumor system at dose 50 mg/kg. The format is functional, Mus musculus. The gist of the method:
(§1)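 B16 melanocarcinoma assay run at the listed mg/kg doses under standard NCI protocols. Activity is read out as T/C, the treated-to-control ratio.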

Assay [2] has as its system P388. In words: Antitumor activity against intraperitoneally implanted P388 lymphocytic leukemia (P388) system at dose 50 mg/kg. The format is functional, Mus musculus. To be noted: route intraperitoneal. The gist of the method:
(§2)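 Murine-screen tumor implanted intraperitoneally and treated at the listed mg/kg doses under standard NCI protocols. Activity is read out as T/C, the treated-to-control ratio.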

Assay [3] deals with B16. Put plainly: Antitumor activity against B16 melanoma tumor system at dose 25 mg/kg. The format is functional, Mus musculus. In a few lines:
as §1

Assay [4] deals with B16. In words: Antitumor activity against B16 melanoma tumor system at dose 1.56 mg/kg. The format is functional, Mus musculus. In a few lines: as §1
Assay [5] concerns P388. Put plainly: Antitumor activity against intraperitoneally implanted P388 lymphocytic leukemia (P388) system at dose 25 mg/kg. Particulars: route intraperitoneal. The format is functional, Mus musculus. The gist of the method:
as §2

Assay [6] has as its system B16. Put plainly: Antitumor activity against B16 melanoma tumor system at dose 12.5 mg/kg. The format is functional, Mus musculus. In a few lines: as §1
Assay [7] relates to P388. In words: Antitumor activity against intraperitoneally implanted P388 lymphocytic leukemia (P388) system at dose 12.5 mg/kg. The format is functional, Mus musculus. To be noted: route intraperitoneal. The gist of the method:
as §2

Assay [8] concerns P388. In words: Antitumor activity against intraperitoneally implanted P388 lymphocytic leukemia (P388) system at dose 6.25 mg/kg. The format is functional, Mus musculus. Particulars: route intraperitoneal. The gist of the method:
as §2

Assay [9] relates to P388. In words: Antitumor activity against intraperitoneally implanted P388 lymphocytic leukemia (P388) system at dose 3.13 mg/kg. The format is functional, Mus musculus. Particulars: route intraperitoneal. The gist of the method:
as §2

Assay [10] deals with B16. Put plainly: Antitumor activity against B16 melanoma tumor system at dose 3.13 mg/kg. The format is functional, Mus musculus. In a few lines: as §1
Assay [11] concerns B16. In words: Antitumor activity against B16 melanoma tumor system at dose 6.25 mg/kg. The format is functional, Mus musculus. The gist of the method: as §1
The subject of assay [12] is Mus musculus. Put plainly: Antitumor activity against intraperitoneally implanted lymphoid leukemia (LE1210) tumor system at dose 12.5 mg/kg. The format is functional. To be noted: route intraperitoneal. In a few lines: as §2
The subject of assay [13] is Mus musculus. In words: Antitumor activity against intraperitoneally implanted lymphoid leukemia (LE1210) tumor system at dose 50 mg/kg. The format is functional. To be noted: route intraperitoneal. The gist of the method:
as §2

Assay [14] relates to Mus musculus. Put plainly: Antitumor activity against intraperitoneally implanted lymphoid leukemia (LE1210) tumor system at dose 6.25 mg/kg. The format is functional. To be noted: route intraperitoneal. The gist of the method:
as §2

Assay [15] has as its system P388. In words: Antitumor activity against intraperitoneally implanted lymphocytic leukemia (P388) system at dose 4 mg/kg. To be noted: route intraperitoneal. The format is functional, Mus musculus. The gist of the method:
as §2

The nature of assay [16]: Antitumor activity against intracerebrally implanted ependymoblastoma (EM) tumor system at dose 16 mg/kg. The format is functional. In a few lines: (§3)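 Tumor implanted […] and treated at the listed mg/kg doses under standard NCI protocols. Activity is read out as T/C, the treated-to-control ratio.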
The test system of assay [17] is P388. In words: Antitumor activity against intraperitoneally implanted lymphocytic leukemia (P388) system at dose 16 mg/kg. The format is functional, Mus musculus. Particulars: route intraperitoneal. In a few lines: as §2
For assay [18], the system named is P388. In words: Antitumor activity against intraperitoneally implanted lymphocytic leukemia (P388) system at dose 8 mg/kg. The format is functional, Mus musculus. Particulars: route intraperitoneal. In a few lines: as §2
Assay [19] concerns Mus musculus. In words: Antitumor activity against intraperitoneally implanted lymphoid leukemia (LE1210) tumor system at dose 100 mg/kg. The format is functional. To be noted: route intraperitoneal. In a few lines:
as §2

Assay [20] is described as follows: Antitumor activity against intracerebrally implanted ependymoblastoma (EM) tumor system at dose 4 mg/kg. The format is functional. The gist of the method: as §3
Assay [21] in a line: Antitumor activity against intracerebrally implanted ependymoblastoma (EM) tumor system at dose 8 mg/kg. The format is functional. The gist of the method:
as §3

Assay [22] has as its system Mus musculus. In words: Antitumor activity against intraperitoneally implanted lymphoid leukemia (LE1210) tumor system at dose 25 mg/kg. The format is functional. Particulars: route intraperitoneal. In a few lines: as §2
Assay [23] in a line: Antitumor activity against intracerebrally implanted ependymoblastoma (EM) tumor system at dose 2 mg/kg. The format is functional. The gist of the method: as §3
The test system of assay [24] is P388. Put plainly: Antitumor activity against intraperitoneally implanted P388 lymphocytic leukemia (P388) system at dose 4 mg/kg. The format is functional, Mus musculus. To be noted: route intraperitoneal. In a few lines:
as §2

Assay [25] can be described thus: Antitumor activity against intracerebrally implanted ependymoblastoma (EM) tumor system at dose 0.25 mg/kg. The format is functional. The gist of the method:
as §3

Assay [26] deals with B16. Put plainly: Antitumor activity against intraperitoneally implanted B16 melanoma tumor system at dose 2 mg/kg. The format is functional, Mus musculus. Particulars: route intraperitoneal. The gist of the method: as §2
The subject of assay [27] is B16. Put plainly: Antitumor activity against intraperitoneally implanted B16 melanoma tumor system at dose 8 mg/kg. The format is functional, Mus musculus. Particulars: route intraperitoneal. In a few lines:
as §2

Assay [28] relates to P388. Put plainly: Antitumor activity against intraperitoneally implanted P388 lymphocytic leukemia (P388) system at dose 16 mg/kg. Particulars: route intraperitoneal. The format is functional, Mus musculus. In a few lines: as §2
Assay [29] has as its system B16. In words: Antitumor activity against intraperitoneally implanted B16 melanoma tumor system at dose 4 mg/kg. The format is functional, Mus musculus. To be noted: route intraperitoneal. In a few lines: as §2
Assay [30] deals with B16. In words: Antitumor activity against intraperitoneally implanted B16 melanoma tumor system at dose 32 mg/kg. The format is functional, Mus musculus. Particulars: route intraperitoneal. In a few lines:
as §2

The subject of assay [31] is P388. In words: Antitumor activity against intracerebrally implanted lymphocytic leukemia (P388) system at dose 16 mg/kg. The format is functional, Mus musculus.
Assay [32] relates to P388. Put plainly: Antitumor activity against intraperitoneally implanted P388 lymphocytic leukemia (P388) system at dose 8 mg/kg. The format is functional, Mus musculus. To be noted: route intraperitoneal. The gist of the method:
as §2

The nature of assay [33]: Antitumor activity against intracerebrally implanted ependymoblastoma (EM) tumor system at dose 1 mg/kg. The format is functional. The gist of the method: as §3
Assay [34] is described as follows: Antitumor activity against intraperitoneally implanted colon 26 (C26) […] system at dose 4 mg/kg. The format is functional, Mus musculus. Particulars: route intraperitoneal. In a few lines:
as §2

Assay [35] in a line: Antitumor activity against intracerebrally implanted ependymoblastoma (EM) tumor system at dose 0.5 mg/kg. The format is functional. The gist of the method:
as §3

Assay [36] is described as follows: Antitumor activity against intraperitoneally implanted colon 26 (C26) […] system at dose 16 mg/kg. The format is functional, Mus musculus. Particulars: route intraperitoneal. In a few lines:
as §2

Assay [37] relates to B16. Put plainly: Antitumor activity against intraperitoneally implanted B16 melanoma tumor system at dose 16 mg/kg. The format is functional, Mus musculus. To be noted: route intraperitoneal. In a few lines: as §2
The subject of assay [38] is P388. Put plainly: Antitumor activity against intracerebrally implanted lymphocytic leukemia (P388) system at dose 8 mg/kg. The format is functional, Mus musculus.
Assay [39] can be described thus: Antitumor activity against intraperitoneally implanted colon 26 (C26) […] system at dose 32 mg/kg. Particulars: route intraperitoneal. The format is functional, Mus musculus. In a few lines:
as §2

Assay [40] is described as follows: Antitumor activity against intraperitoneally implanted colon 26 (C26) […] system at dose 8 mg/kg. The format is functional, Mus musculus. To be noted: route intraperitoneal. The gist of the method: as §2

Turning to `COc1ccc2c(c1OC(C)=O)-c1cc(OC(C)=O)cc3c1C(C2)N(C(=O)CN(CCCl)CCCl)CC3` (stereo not given), the T/C turned out to be 170 with B16 [1]; 95 with P388 [2]; 150 in the assay with B16 [3]; 120 in the assay on B16 [4]; 185 with P388 [5]; 150 in the assay with B16 [6]. The T/C in the assay with P388 [7] is recorded as 170; in the assay on P388 [8], 150; in the assay with P388 [9], 138; in the assay on B16 [10] it was 120; in the assay with B16 [11] it was 159.
As to `COc1cc2c3c(c1)-c1c(ccc(OC)c1OC)CC3N(CCN(CCCl)CCCl)CC2` (stereo not given), the T/C was determined as 98 with Mus musculus [12]; 101 with Mus musculus [13]; 101 in the assay with Mus musculus [14]; 106 in the assay with P388 [15]; 108 in assay [16]; 113 in the assay with P388 [17]. For the same compound, the T/C in the assay with P388 [18] was 127; with Mus musculus [19] it was 87; in [20], 108; in [21] it was 104; in the assay with Mus musculus [22] it was 101.
For `COc1ccc2c(c1O)-c1cccc3c1C(C2)N(CCCl)CC3` (stereo not given), the T/C in assay [23] is given as 99; with P388 [24], 151; in [25] it was 105; in the assay on B16 [26] it was 100; in assay [20], 104; in the assay with B16 [27] it was 102. For the same compound, the T/C in the assay with P388 [28] was found to be 128; in the assay with B16 [29], 106; in the assay on B16 [30], 103; in the assay with P388 [31], 107; with P388 [32] it was 114; in [33] it was 96. Moreover, the T/C turned out to be 107 in assay [34]; 100 in [35]; 108 in [36]; 106 in the assay on B16 [37]; 96 in the assay with P388 [38]; 124 in assay [39]. Also, the T/C in [40] amounted to 119.
For `COc1ccc2c(c1O)-c1cc(O)cc3c1C(C2)N(C(=O)CN(CCCl)CCCl)CC3` (stereo not given), the T/C in the assay with P388 [5] was 114; in the assay with P388 [7], 158; with P388 [8], 149; with P388 [9], 130.
